ChEMBL document CHEMBL4396918, “Identification of a potent small-molecule inhibitor of bacterial DNA repair that potentiates quinolone antibiotic activity in methicillin-resistant Staphylococcus aureus” (Bioorg Med Chem, 2019)
Calls of active or inactive are those of the source. The calls are words filed in the database; no cut-off is given here.

Legend:
[1] = Ratio of EC50 for antibacterial activity against Escherichia coli K-12 BW25113 to EC50 for Staphylococcus aureus SH1000; format: functional
[2] = tested on: Staphylococcus aureus; assay: Potentiation of ciprofloxacin-induced antibacterial activity against methicillin resistant Staphylococcus aureus USA300 JE2 assessed as fold reduction in ciprofloxacin EC50 incubated for 18 hrs in presence of 0.5 times MIC ciprofloxacin by broth microdilution method relative to ciprofloxacin; format: functional
[3] = Inhibition of N-terminal strep2-tagged AddA (unknown origin) expressed in Escherichia coli BL21 cells transformed with pET28 plasmid by Western blot based pull down assay
Summary of the method: (§1)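 Pulldown from E. coli SoluBL21 expressing StrepII-tagged AddA and His6-tagged AddB from pET28b+, induced overnight at 16 °C. Lysates were obtained by sonication and incubated with compound-functionalized Sepharose or DMSO-treated, Tris-quenched control beads. Beads were washed three times in lysis buffer and eluted in SDS-PAGE sample buffer. Western blots used anti-His6 and anti-StrepII detection.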

[4] = Inhibition of N-terminal his6-tagged AddB (unknown origin) expressed in Escherichia coli BL21 cells transformed with pET28 plasmid by Western blot based pull down assay; summary of the method: as §1
[5] = biological target: T1, DNA gyrase (Escherichia coli) (UniProt P0AES6+P0AES4); assay: Inhibition of Escherichia coli DNA gyrase (A2B2 tetramer) at 12.5 uM using relaxed pBR322 as substrate preincubated for 30 mins followed by enzyme addition by SYBR staining-based agarose gel electrophoresis method; format: protein-complex assay
Summary of the method: (§2)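 Supercoiling of relaxed pBR322 by DNA gyrase, with products (relaxed, […], supercoiled) resolved by agarose gel electrophoresis. Supercoiled fraction quantified by densitometry. Mean ± SEM of 3 technical replicates.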

[6] = tested on: Escherichia coli; assay: Inhibition of Escherichia coli DNA topoisomerase IV using supercoiled pQE80L as substrate at 12.5 uM incubated for 30 mins by ethidium bromide staining-based agarose gel electrophoresis method
[7] = tested on: Staphylococcus aureus; assay: Synergistic antibacterial activity against Staphylococcus aureus USA300 JE2 assessed as ciprofloxacin dose reduction index at 100 uM at 1:1 test compound to ciprofloxacin measured every 30 mins for 17 hrs; format: functional
Summary of the method: (§3)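 OD600 recorded over 17 h at 37 °C. Exponential-phase growth rate used for dose–response EC50 fitting. Combination index and dose-reduction index calculated by the Chou–Talalay method versus fraction affected.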

[8] = tested on: Staphylococcus aureus subsp. aureus USA300; assay: Inhibition of AddAB in Staphylococcus aureus USA300 JE2 transformed with pCN34 PrecA-gfp reporter plasmid assessed as decrease in cell number at 66 uM measured at 15 mins interval for 17 hrs by GFP reporter gene assay
Summary of the method: (§4)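 S. aureus JE2 carrying a recA-promoter GFP reporter. […] Cell number was read as OD600 and SOS activation as GFP fluorescence, then normalized as fluorescence per cell. Mean ± SEM, n = 3 biological replicates.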

[9] = tested on: Staphylococcus aureus subsp. aureus USA300; assay: Inhibition of AddAB in Staphylococcus aureus USA300 JE2 transformed with pCN34 PrecA-gfp reporter plasmid assessed as inhibition of SOS response by measuring reduction in green fluorescence per cell at 66 uM measured at 15 mins interval for 17 hrs by GFP reporter gene assay; summary of the method: as §4
[10] = biological target: T1, DNA gyrase (Escherichia coli); assay: Inhibition of Escherichia coli DNA gyrase (A2B2 tetramer) assessed as Fraction supercoiled at 12.5 uM using relaxed pBR322 as substrate preincubated for 30 mins followed by enzyme addition by SYBR staining-based agarose gel electrophoresis method; format: protein-complex assay; summary of the method: as §2
[11] = tested on: Staphylococcus aureus; assay: Synergistic antibacterial activity against Staphylococcus aureus USA300 JE2 assessed as dose reduction index at 100 uM at 1:1 test compound to ciprofloxacin measured every 30 mins for 17 hrs; format: functional; summary of the method: as §3
[12] = tested on: Staphylococcus aureus subsp. aureus USA300; details: JE2, 66 uM
[13] = tested on: Staphylococcus aureus; assay: Synergistic antibacterial activity against Staphylococcus aureus USA300 JE2 assessed as dose reduction index at 100 uM at 1:2 test compound to ciprofloxacin measured every 30 mins for 17 hrs; format: functional; summary of the method: as §3
[14] = tested on: Staphylococcus aureus; assay: Synergistic antibacterial activity against Staphylococcus aureus USA300 JE2 assessed as ciprofloxacin dose reduction index at 100 uM at 1:2 test compound to ciprofloxacin measured every 30 mins for 17 hrs; format: functional; summary of the method: as §3

| Structure (SMILES) | Ratio EC50 [1] | fold change (FC) [2] | further results |
| --- | --- | --- | --- |
| O=C(O)c1cn(C2CC2)c2cc(N3CCN(C(=S)Nc4cccc(C(F)(F)F)c4)CC3)c(F)cc2c1=O | 2 - 5 | >3 |  |
| O=C(O)c1cn(C2CC2)c2cc(N3CCN(C(=O)Nc4ccccc4)CC3)c(F)cc2c1=O |  |  | inhibition [3]: inactive; inhibition [4]: inactive |
| O=C(O)c1cn(C2CC2)c2cc(N3CCN(C(=S)Nc4ccc(C(F)(F)F)cc4)CC3)c(F)cc2c1=O | 2 - 5 | >3 | inhibition [5]: inactive; inhibition [6]: inactive; Activity_index [7]: 2.9; inhibition [8]: Active; inhibition [9]: Active; inhibition [3]: Active; inhibition [4]: Active; Ratio [10]: 1.2 |
| O=C(O)c1cn(C2CC2)c2cc(N3CCN(C(=S)Nc4cc(Cl)cc(Cl)c4)CC3)c(F)cc2c1=O | 2 - 5 | >3 |  |
| CCn1cc(C(=O)O)c(=O)c2cnc(N3CCN(C(=S)Nc4ccc(C(F)(F)F)cc4)CC3)nc21 | >10 | >4 |  |
| CCn1cc(C(=O)O)c(=O)c2cnc(N3CCN(C(=S)Nc4cccc(F)c4)CC3)nc21 | >10 | >4 |  |
| O=C(O)c1cn(C2CC2)c2cc(N3CCN(C(=S)Nc4cccc([N+](=O)[O-])c4)CC3)c(F)cc2c1=O |  | >4 |  |
| O=C(O)c1cn(C2CC2)c2cc(N3CCN(C(=S)Nc4cc(C(F)(F)F)cc(C(F)(F)F)c4)CC3)c(F)cc2c1=O |  | >4 |  |
| O=C(O)c1cn(C2CC2)c2cc(N3CCN(C(=S)Nc4cccc(F)c4)CC3)c(F)cc2c1=O | 2 - 5 | >3 |  |
| CCn1cc(C(=O)O)c(=O)c2cnc(N3CCN(C(=S)Nc4cc(Cl)cc(Cl)c4)CC3)nc21 | >50 | >4 |  |
| O=C(O)c1cn(C2CC2)c2cc(N3CCN(C(=S)Nc4ccc([N+](=O)[O-])cc4)CC3)c(F)cc2c1=O |  | 20 |  |
| CCn1cc(C(=O)O)c(=O)c2cnc(N3CCN(C(=S)Nc4cccc(C(F)(F)F)c4)CC3)nc21 | >10 | >4 | inhibition [5]: inactive; inhibition [6]: inactive; Activity_index [11]: 2.2; Activity_index [7]: 1.8; Ratio [10]: 1.1 |
| CCn1cc(C(=O)O)c(=O)c2cnc(N3CCN(C(=S)Nc4cc(C(F)(F)F)cc(C(F)(F)F)c4)CC3)nc21 | >10 | >4 |  |
| O=C(O)c1cn(C2CC2)c2cc(N3CCN(C(=S)Nc4cccc(Cl)c4)CC3)c(F)cc2c1=O | 2 - 5 | >3 |  |
| CCn1cc(C(=O)O)c(=O)c2cnc(N3CCN(C(=O)Nc4ccccc4)CC3)nc21 |  | >4 | inhibition [5]: inactive; inhibition [6]: inactive; Ratio [10]: 1.1 |
| O=C(O)c1cn(C2CC2)c2cc(N3CCNCC3)c(F)cc2c1=O |  |  | inhibition [6]: Active; inhibition [8]: Active; inhibition [12]: Active |
| CCn1cc(C(=O)O)c(=O)c2cnc(N3CCN(C(=S)Nc4cccc(Cl)c4)CC3)nc21 | >10 | >4 | inhibition [5]: inactive; Activity_index [13]: 2; Activity_index [14]: 2.2; Ratio [10]: 1.1 |
